# Source: the array DNA melting data of Ke et al. (doi:10.1101/2024.01.08.574731)
# Legend:
# [1] = melting temperature; fluorescence melt of hairpins on a sequencing array, two-state fit, raised by 9.35 °C to match UV melts; conditions: sodium 0.088 M
# Outline: (§1)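 Library hairpins on a sequenced MiSeq flow cell carried annealed Cy3 and quencher oligos, and their Cy3 fluorescence was imaged in 50 mM Na-HEPES pH 8.0 with 25 mM NaCl, in 2.5 °C steps up to 60 °C. Signals were normalised to Cy3 before quenching and to control constructs. Melting temperature and folding enthalpy were obtained from bootstrapped two-state fits, combined by inverse-variance weighting across four replicates, and the fitted temperatures were then raised by 9.35 °C to match UV melts.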
# [2] = folding enthalpy; higher = less favourable; fluorescence melt of hairpins on a sequencing array, two-state fit; conditions: sodium 0.088 M
# Outline: as §1
Sequence,Tm [1],folding enthalpy [2]
GGACTCGAAAGAGATTCC ((((((....)))..))),25.6 °C,-11.3 kcal/mol
GCAAGCGGAAACGCCTGC (((.(((....))).))),54.2 °C,-17.1 kcal/mol
GCATAACGAAAGTTCTGC (((.(((....))).))),45.6 °C,-35.4 kcal/mol
GAAGCCGAAAGGCGTTTC ((((((....)))..))),44.7 °C,-8.82 kcal/mol
GCATTACCGAAAGGTTGC (((..(((....)))))),40 °C,-20.1 kcal/mol
GTCTAGAAATAGAC (((((....))))),40.5 °C,-14.9 kcal/mol
GCAGGTCGAAAGACATGC (((.(((....))).))),64.2 °C,-40.4 kcal/mol
GCAGTTCGAAAGAATTGC (((.(((....))).))),52.6 °C,-38.5 kcal/mol
GATCGAAGCATCGATC ((((((....)))))),51.2 °C,-35.8 kcal/mol
GGAACCGAAAGGTAATCC ((((((....)))..))),26.8 °C,-9.87 kcal/mol
GCGAGAGGAAACTCTTGC ((.((((....)))).)),50 °C,-37 kcal/mol
GCACGGGGAAACCTGTGC ((((.((....)).)))),58.6 °C,-37.7 kcal/mol
GTGCGAACGAAAGTTCAC (((..(((....)))))),53.3 °C,-12.1 kcal/mol
GTATATCGAAAGATTTAC (((.(((....))).))),36.4 °C,-21.8 kcal/mol
GTTGTGGCGAAAGCCAAC (((..(((....)))))),53.7 °C,-18.3 kcal/mol
GCTCTGCGAAAGCGAAGC (((..((....))..))),40.8 °C,-13.6 kcal/mol
GCGATGGGAAACCATTGC ((.((((....)))).)),52.5 °C,-49.3 kcal/mol
GATCTGGGCCAGATC ((((((...)))))),53.2 °C,-51.8 kcal/mol
GGGCCCTCGAAAGAGCCC (((..(((....)))))),48.1 °C,-23 kcal/mol
GCAACCTCGAAAGAGTGC (((..(((....)))))),36.9 °C,-21.7 kcal/mol
GCATGTCGAAAGACCTGC (((.(((....))).))),50.6 °C,-37.4 kcal/mol
GCGGTGCTCCGC ((((....)))),56.1 °C,-18.6 kcal/mol
GATCGTGATTACGATC ((((((....)))))),56 °C,-38.8 kcal/mol
GGACATGGAAACATGCCC ((.((((....)))).)),47.4 °C,-23.4 kcal/mol

Sequence,Tm [1],folding enthalpy [2]
GATCGGCGTACCGATC ((((((....)))))),59.5 °C,-38.2 kcal/mol
CAAACAGAAATGGTTG (((.((....)).))),29.4 °C,-13 kcal/mol
GATCCCTAGGGGATC ((((((...)))))),61.1 °C,-35.4 kcal/mol
GTGGCTTCGAAAGAACAC (((..(((....)))))),29.7 °C,-8.99 kcal/mol
GGGTAACCGAAAGGTCCC (((..(((....)))))),45.8 °C,-18 kcal/mol
GGATGGCGAAAGCCCTCC (((.(((....))).))),49.2 °C,-31.2 kcal/mol
GCGGATACCGC ((((...)))),57.1 °C,-25.8 kcal/mol
GCATAGCGAAAGCGAGGC ((.(.((....)).).)),54.4 °C,-13.3 kcal/mol
GGAGGCGGAAACGCCTTC (.(((((....))))).),57.5 °C,-14.9 kcal/mol
GATCAGGGTCTGATC ((((((...)))))),49.7 °C,-24.1 kcal/mol
GTCTGACGAAAGTCGGAC (((.(((....))).))),62.4 °C,-35.8 kcal/mol
GATGATGGAAACATTGTC ((..(((....)))..)),28.8 °C,-27.9 kcal/mol
GCGACCACTCGC ((((....)))),47 °C,-25.4 kcal/mol
GATCGTCGAGACGATC ((((((....)))))),60 °C,-36.9 kcal/mol
GGAATCCGAAAGGAATCC (((.(((....))).))),48.7 °C,-31.2 kcal/mol
CGTACGGAAACGTCCACG ((((((....)))..))),30.2 °C,-12.1 kcal/mol
GTCCTCGAAAGAGCTGAC ((((((....)))..))),29.5 °C,-12.4 kcal/mol
GATAGCGAAAGCTGTATC ((((((....)))..))),31.9 °C,-12.8 kcal/mol
GTCCGGGCGAAAGCCGAC (((..(((....)))))),44.3 °C,-11.1 kcal/mol
GCTGCGCGAAAGCGGCGC ((..(((....)))..)),63.7 °C,-15.5 kcal/mol
GATCTGGCTCAGATC ((((((...)))))),49.1 °C,-35.5 kcal/mol
GATCATGGCAATGATC ((((((....)))))),56.7 °C,-41.9 kcal/mol
GTGCTCGAAAGAGTTCAC ((((((....)))..))),34.6 °C,-13.6 kcal/mol
GTTGATCGAAAGATAAAC (((.(((....))).))),40 °C,-25.1 kcal/mol

Sequence,Tm [1],folding enthalpy [2]
GATCCACGCTTGGATC ((((((....)))))),52.5 °C,-38.4 kcal/mol
GATCCTACTAGGATC ((((((...)))))),53.6 °C,-36.2 kcal/mol
GGACTCGAAAGAGACTCC ((((((....)))..))),36 °C,-11.6 kcal/mol
GTATGGACGAAAGTCTAC (((..(((....)))))),29.2 °C,-10.9 kcal/mol
GCTTAGAAATAAGC (((((....))))),40.5 °C,-18 kcal/mol
GTGTTCCGAAAGGACAC (((.(((....)))))),53.8 °C,-32.8 kcal/mol
GCAAAGCGAAAGCTCGGC ((..(((....)))..)),36.5 °C,-16.6 kcal/mol
CCGTGGAAACACGG (((((....))))),59.1 °C,-29.2 kcal/mol
GGCATCACGAAAGTGGCC (((..(((....)))))),48.2 °C,-21.9 kcal/mol
GTGCGCGGAAACACGCAC (((((.(....).))))),59.7 °C,-46.6 kcal/mol
GATCTGGGAACAGATC ((((((....)))))),54.5 °C,-39.8 kcal/mol
GATCTGCGGCAGATC ((((((...)))))),50.2 °C,-46.3 kcal/mol
GATACCCGAAAGGGGATC (((.(((....))).))),60 °C,-30.2 kcal/mol
GACTATGGAAACGTAGTC (((((.(....).))))),42 °C,-32.4 kcal/mol
GATCCGTGGTCGGATC ((((((....)))))),58.7 °C,-38.8 kcal/mol
GATCAATTCTTGATC ((((((...)))))),44.8 °C,-29.1 kcal/mol
GTACCCCCGAAAGGGTAC (((..(((....)))))),52.3 °C,-25.7 kcal/mol
GCGGTCGGAAACGACCAC (.(((((....))))).),48.4 °C,-11.6 kcal/mol
GAGTTCGGAAACGAACCC (.(((((....))))).),41.5 °C,-13.3 kcal/mol
GTCGTCGGAAACGATGGC (.(.(((....))).).),46.2 °C,-25.4 kcal/mol
GAGCGGGGAAACCCGCCC (.(((((....))))).),45.1 °C,-8.26 kcal/mol
GTACTTGGAAACAAGTGC (.(((((....))))).),47.4 °C,-21.1 kcal/mol
GCGACCGAAAGGTGACGC ((((((....)))..))),52 °C,-26.7 kcal/mol
GTTTTAGGAAACTAAAAC (((((((....))))))),48.4 °C,-41.9 kcal/mol

Sequence,Tm [1],folding enthalpy [2]
GATTTAGAAATAAATC ((((((....)))))),34.4 °C,-18.8 kcal/mol
GGGTACCCGAAAGGGCCC (((..(((....)))))),47.8 °C,-18.6 kcal/mol
GATCTGCTTACAGATC ((((((....)))))),51.8 °C,-42.8 kcal/mol
GCACTGGGAAACCAGCGC ((.((((....)))).)),51.9 °C,-40.7 kcal/mol
GATCATAGGGATGATC ((((((....)))))),47.3 °C,-34.1 kcal/mol
GGCTTCCGAAAGGACGCC (((.(((....))).))),57.2 °C,-42 kcal/mol
GACACCGAAAGGTCGTC ((((((....))).))),50.2 °C,-21.7 kcal/mol
GCCATGTCGAAAGACGGC (((..(((....)))))),51.5 °C,-20.1 kcal/mol
GATCTGGATGCAGATC ((((((....)))))),50.8 °C,-35.5 kcal/mol
GAGCATGGAAACACGCTC ((((.((....)).)))),44 °C,-35.6 kcal/mol
GTGGTTGGAAACAACCAC (((((((....))))))),65.7 °C,-44.5 kcal/mol
GTAACAGAAATGTTAC ((((((....)))))),45.7 °C,-32.8 kcal/mol
GCTTGGCGAAAGCATAGC (((..((....))..))),46.2 °C,-20.3 kcal/mol
GATCGGACCCCCGATC ((((((....)))))),54.7 °C,-32.9 kcal/mol
GGATAACGAAAGTTCTCC (((.(((....))).))),41.3 °C,-32.7 kcal/mol
GCACATCGAAAGATTGC (((.(((....)))))),46 °C,-27.9 kcal/mol
GCGGAGGGAAACTTCCGC (((((.(....).))))),57.9 °C,-35.4 kcal/mol
GTGCGCCGAAAGGCTCAC (((.(((....))).))),56.9 °C,-29.1 kcal/mol
GGGTATGGAAACATGTCC ((..(((....)))..)),34 °C,-15.6 kcal/mol
GAGCACGAAAGTGTCCTC ((((((....)))..))),35.2 °C,-12.9 kcal/mol
GCGATGGGAAACCGTTGC ((.(.((....)).).)),42.7 °C,-28.8 kcal/mol
